# Compound activity (PubChem)
# PKA-R2B act: activates the human PKA-R2B holoenzyme complex. P22694+P31323. PKA-R2B holoenzyme dissociation, Cy5-IP20 fluorescence polarization; R2B truncated from residue 108, S112A mutant; 0% DMSO only, 100% 113 µM cGMP. activation, % at 11.4 µM. 340,000 tested, 0.079% active. AID 504700;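 active = activation above a cutoff set at the mean over all compounds plus 3 SD, cut at about 18% in these data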;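 note: higher means more holoenzyme dissociation and a rise in polarization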
# PKA-R1A act: activates the PKA-R1A holoenzyme complex; PKA-R1A dissociation, Cy5-IP20 fluorescence polarization; scaled: DMSO 0%, 113 µM cGMP 100%; activation, % at 11.4 µM; 340,000 tested, 0.083% active; AID 504707;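 active = percent activation above the mean of all tested compounds plus 3 SD, cut at about 19% in these data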;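 note: higher means more PKAc released from R1A so a rise in polarization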
# TbMetRS inhib: blocks T. brucei methionyl-tRNA synthetase activity | inhibition, % at 11.9 µM | 360,000 tested, 0.4% active | purified T. brucei MetRS, ATP depletion, Kinase-Glo luminescence;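 active = inhibition above a per-plate cutoff of the control wells' mean inhibition plus 3 SD, cut at about 5.5% in these data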;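 note: 0% = DMSO wells median and 100% = median of wells with control inhibitor compound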
#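 technique = Kinase-Glo luminescence, ATP depletion format | system = purified MetRS (methionyl-tRNA synthetase) enzyme from Trypanosoma brucei | timing = 15 min preincubation, 2 h reaction, all 25 °C | evaluation = percent inhibition versus plate control medians | dosing = single dose, 11.9 µM final nominal, 0.9% final DMSO | also added = substrates ATP, L-methionine and bulk Escherichia coli tRNA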
# H9c2 protect: myocardial damage modulation in H9c2 cells; 360,000 tested, 0.63% active; protection from H2O2 cell death, % at 20 µM; AID 588492; H9c2 cardiomyocytes, H2O2 injury protection, ATPLite, 2 h;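 active = compounds giving at least 50% protection of heart cells from peroxide-induced death in the single-dose screen, raw or plate-pattern-corrected value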;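 note: 0% = DMSO wells with peroxide and 100% = DMSO wells without peroxide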
# Rin1-Abl PPI inh: human Rin1-Abl interaction inhibition; 360,000 tested, 0.4% active; TR-FRET Rin1/Abl binding, biochemical; inhibition, % at 7.35 µM; P00519+Q13671; in the data active = inhibition above about 5%, passing the limit was not always enough
# The depositor's hits bear a star; / = no result given. Compounds with a hit are over-represented: about 1.5% of the library has one in this group of screens.
SMILES,PKA-R2B act,PKA-R1A act,TbMetRS inhib,H9c2 protect,Rin1-Abl PPI inh
COc1ccc2sc(N(CCN(C)C)C(=O)c3ccc4ccccc4c3)nc2c1,0,-3,0,0,4
NC(=O)c1nsc(C(=O)N(CCc2ccccc2)C(C(=O)NC2CCCC2)c2ccco2)c1N (stereo unspecified),-11,0,0,78*,-5
CC(C)(C)OC(=O)NCc1ccc(NC(=O)c2nc[nH]c2C(=O)NCCCCNC(=O)c2[nH]cnc2C(=O)Nc2ccc(CNC(=O)OC(C)(C)C)cc2)cc1,0,-11,0,67*,2
O=C(CSc1nc2ccccc2c(=O)[nH]1)Nc1cccc([N+](=O)[O-])c1,7,-2,0,53*,-3
Cc1c(F)cccc1NS(=O)(=O)c1ccc2c(c1)n(C)c(=O)c(=O)n2C,6,-2,0,3,3
Cc1ccc2occ(C(c3nnnn3C3CCCC3)N3CCN(C(=O)c4ccco4)CC3)c(=O)c2c1 (stereo unspecified),-6,-12,-1,52*,-1
CC(=O)c1ccccc1OCC(O)CN1CCN(CCN2C(=O)c3cccc4cccc(c34)C2=O)CC1 (stereo unspecified),-2,-4,-1,58*,-14
CCOC(=O)c1ccc(NC(=O)c2nc[nH]c2C(=O)NCCCCNC(=O)c2[nH]cnc2C(=O)Nc2ccc(C(=O)OCC)cc2)cc1,-9,1,0,58*,-3
O=C(N/C(=C/c1ccc(F)cc1)C(=O)N1CCOCC1)c1ccco1,4,6,0,4,-4
COc1cc(C(=O)N/N=C/c2ccc(OC(=O)c3cccc(C)c3)c(OC)c2)ccc1O,8,-5,0,58*,0
COc1ccc(CC(=O)NCc2ccc(Cl)cc2)cc1S(=O)(=O)N1CCOCC1,-16,-13,0,2,2
CC(C)(C)C(=O)Nc1ccccc1N1CCN(C(=O)c2ccc(Cl)cc2)CC1,5,-7,0,-20,3
COc1ccc(C(=O)COC(=O)C(CCCCN2C(=O)C3C4C=CC(C4)C3C2=O)N2C(=O)C3C4C=CC(C4)C3C2=O)cc1 (stereo unspecified),1,1,-1,75*,-4
Cc1c(NS(=O)(=O)c2ccc3c(c2)Cc2ccccc2-3)c(=O)n(-c2ccccc2)n1C,1,-10,0,17,3
CCOc1ccc(NC(=O)c2cc3c(C)nc4ccccc4c3o2)cc1,3,6,0,61*,-1
COC(=O)c1ccccc1NC(=O)c1nc2nc(C)cc(C)n2n1,8,-12,-2,61*,1
C=CCn1c(COc2ccc(Cl)cc2)nnc1SCC(=O)N/N=C/c1cccc(O)c1,5,-3,1,-15,0
O=C(CCC(=O)N1CCN(C2CCCC2)CC1)Nc1nnc(C(F)(F)F)s1,-5,-14,0,12,-2
Cc1c(C(=O)C(=O)N2CCN(Cc3ccc4c(c3)OCO4)CC2)c2ccccc2n1C,-6,-8,0,6,1
Cc1ccc(C)n1Cc1ccc(C(=O)O)cc1,1,3,1,1,15*
Cc1nc2c(OCc3ccccc3)cccn2c1N(C)C(=O)C1CCCCC1,/,/,0,1,3
Cc1cc(C)c(C(=O)CC(=O)c2ccccc2Cl)c(O)c1,-7,-11,-1,51*,-2
COC(=O)C1=C(N)Oc2cc(C)n(Cc3cccnc3)c(=O)c2C1c1cccc(OC)c1OC (stereo unspecified),-2,-1,-1,9,4
O=C(NCc1cccs1)c1ccc(-c2ccc(F)c(F)c2)c2ccoc12,/,/,-1,-20,-2
Cc1c(Cc2ccccc2)c(=O)oc2cc(OCC(=O)NCC3CCC(C(=O)O)CC3)ccc12 (stereo unspecified),0,-6,-3,3,3
SMILES,PKA-R2B act,PKA-R1A act,TbMetRS inhib,H9c2 protect,Rin1-Abl PPI inh
COC(=O)c1ccc(COC(=O)Cc2n[nH]c(=O)c3ccccc23)cc1,0,-7,-1,39,1
OC(Cn1cnnc1)c1ccccc1 (stereo unspecified),-2,-9,-1,7,7
OC(COc1ccc(Br)cc1)Cn1ccnc1 (stereo unspecified),-12,-5,0,6,-2
CC(C)c1nc2oc3c(=O)[nH]cnc3c2c2c1COC(C)(C)C2,-9,-2,0,5,3
C[C@H](CO)N1C[C@H](C)[C@@H](CN(C)C(=O)Nc2ccc3c(c2)OCO3)Oc2c(NC(=O)Nc3ccc(C(F)(F)F)cc3)cccc2C1=O,-10,-9,0,86*,0
O=C1c2ccccc2NC(c2ccc(-c3ccc(Br)cc3)o2)N1O (stereo unspecified),1,4,0,65*,-3
COCCn1c(Cc2cccn2C)nnc1SCC(=O)NCc1ccc2c(c1)OCO2,3,-5,0,4,0
O=C1CC(c2nc3ccccc3[nH]2)CN1c1ccccc1F (stereo unspecified),-9,-1,2,6,1
COc1ccc(O)c(CNn2c(-c3ccc(Br)cc3)nc3ccccc3c2=O)c1,5,6,-1,50*,4
CC(=O)Nc1nc(-c2cc([N+](=O)[O-])cs2)cs1,5,3,-1,-9,1
CCC(=O)Oc1ccc2c(C)cc(=O)oc2c1C,-10,-2,-1,59*,-6
COc1ccc(OC)c(C2CC(=O)c3c([nH]c(C(=O)OCC4CCCO4)c3C)C2)c1 (stereo unspecified),-3,-2,-2,71*,-1
CCOC(=O)C1=Nc2ccccc2C1=[N+]=[N-],3,-3,-1,72*,-3
O=C(CN1C(=O)CCC1=O)Nc1nc(-c2ccccn2)cs1,-14,-4,-1,52*,-3
O=C(CC1SC(=Nc2ccccc2)N(CCCO)C1=O)Nc1ccc(Cl)cc1 (stereo unspecified),-17,-6,14*,20,0
O=C(Cn1c(=O)oc2cc(S(=O)(=O)N3CCCC3)ccc21)Nc1cccc(C(F)(F)F)c1,8,-7,1,-31,-4
CCOC(=O)c1ccc(NC(=O)c2nc[nH]c2C(=O)NCC(=O)OC(C)(C)C)cc1,-2,0,0,32,3
CCC(=O)NC(c1cccs1)c1ccc2cccnc2c1O (stereo unspecified),-16,2,0,31,9.8*
COc1ccccc1/C=C/CN1CCSCC1,1,5,0,3,1
O=C(Nc1ccc(C(=O)N2CCOCC2)cc1)c1cnn2c(C(F)F)cc(-c3ccccc3)nc12,2,0,0,55*,0
NC(=O)c1ccccc1OCC(=O)Nc1cccnc1Cl,-8,-2,0,53*,3
COc1cc(/C=N/NC(=O)c2cccnc2)ccc1OCC(=O)Nc1ccccc1Cl,-8,-2,0,51*,4
C=CCn1cc(/C=N/Nc2nc3ccccc3[nH]2)c2ccccc21,-2,10,5.6*,-28,-3
CCN(CCC(=O)Nc1ccc(Br)c(C)c1)Cc1ccccc1,5,5,0,0,1
